Among the data in ChEMBL document CHEMBL3232764, “Influence of the adamantyl moiety on the activity of biphenylacrylohydroxamic acid-based HDAC inhibitors” (Eur J Med Chem, 2014) are IC50 and Activity values, retold here.

One test concerns the target T1, Histone deacetylase 7 (Homo sapiens, UniProt Q8WUI4).
T1 sequence (Q8WUI4 whole entry): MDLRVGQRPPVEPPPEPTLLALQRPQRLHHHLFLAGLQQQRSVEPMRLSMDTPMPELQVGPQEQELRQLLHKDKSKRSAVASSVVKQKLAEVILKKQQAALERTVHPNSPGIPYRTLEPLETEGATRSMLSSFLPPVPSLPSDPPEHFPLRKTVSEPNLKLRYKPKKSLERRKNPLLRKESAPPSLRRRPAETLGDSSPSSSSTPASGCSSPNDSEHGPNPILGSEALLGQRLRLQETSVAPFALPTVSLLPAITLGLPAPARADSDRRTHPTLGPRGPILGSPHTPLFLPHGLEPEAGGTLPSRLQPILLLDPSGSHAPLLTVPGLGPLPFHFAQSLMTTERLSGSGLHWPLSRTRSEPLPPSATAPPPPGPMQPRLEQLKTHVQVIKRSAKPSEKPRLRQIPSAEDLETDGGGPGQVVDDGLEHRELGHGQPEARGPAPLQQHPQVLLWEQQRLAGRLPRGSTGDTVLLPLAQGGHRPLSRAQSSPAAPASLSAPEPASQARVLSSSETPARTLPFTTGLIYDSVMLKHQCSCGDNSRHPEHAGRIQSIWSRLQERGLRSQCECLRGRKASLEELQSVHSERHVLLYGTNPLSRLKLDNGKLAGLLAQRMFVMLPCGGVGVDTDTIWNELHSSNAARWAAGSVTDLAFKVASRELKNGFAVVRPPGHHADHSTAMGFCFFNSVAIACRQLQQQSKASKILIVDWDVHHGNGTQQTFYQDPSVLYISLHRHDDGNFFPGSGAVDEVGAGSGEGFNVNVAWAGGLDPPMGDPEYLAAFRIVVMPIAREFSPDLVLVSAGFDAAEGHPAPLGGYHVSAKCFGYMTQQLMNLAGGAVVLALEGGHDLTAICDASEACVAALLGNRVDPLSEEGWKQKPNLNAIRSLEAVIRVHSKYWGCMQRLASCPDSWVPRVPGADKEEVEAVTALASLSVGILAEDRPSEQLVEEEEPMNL
The test is described as follows: Inhibition of human HDAC7 using fluorogenic tetrapeptide RHKKAc as substrate.

A further test concerns the target T2, Histone deacetylase 11 (Homo sapiens, UniProt Q96DB2).
T2 sequence (Q96DB2 whole entry): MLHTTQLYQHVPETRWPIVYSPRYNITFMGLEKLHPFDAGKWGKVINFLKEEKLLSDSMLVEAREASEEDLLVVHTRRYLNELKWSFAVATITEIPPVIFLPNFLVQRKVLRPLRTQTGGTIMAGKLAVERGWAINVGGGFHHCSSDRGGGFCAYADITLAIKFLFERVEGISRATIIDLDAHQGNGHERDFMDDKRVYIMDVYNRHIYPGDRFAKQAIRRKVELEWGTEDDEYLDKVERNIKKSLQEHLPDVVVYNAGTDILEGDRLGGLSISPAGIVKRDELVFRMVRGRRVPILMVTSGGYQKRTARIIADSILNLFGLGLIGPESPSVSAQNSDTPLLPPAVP
The test is described as follows: Inhibition of human HDAC11 using fluorogenic tetrapeptide RHKKAc as substrate.

Test [1] relates to IGROV-1. The test is described as follows: Cell cycle arrest in human IGROV1 cells assessed as accumulation at S phase at IC80 after 24 hrs by propidium iodide staining-based flow cytometry (reference value: 36.81%). The class given is functional. The method in brief: (§1)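 Cell-cycle distribution in IGROV-1 cells read by flow cytometry of propidium iodide–stained cells.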
The test system of test [2] is IGROV-1. Put plainly: Cell cycle arrest in human IGROV1 cells assessed as accumulation at G1 phase at IC80 after 24 hrs by propidium iodide staining-based flow cytometry (reference value: 49.98%). The class given is functional. In short, it runs like this:
as §1
For orientation: A flow cytometer gives signals particle by particle.

Test [3] is described as follows: Cell cycle arrest in human IGROV1 cells assessed as accumulation at G2/M phase at IC80 after 24 hrs by propidium iodide staining-based flow cytometry (reference value: 13.21%). It is filed as functional. The following applies: IGROV-1. In short, it runs like this:
as §1

Another test is described as follows: cells. It is filed as functional, cell-based. Particulars: Homo sapiens, NCI-H460, 72 h.
Test [4] in a line: Antiproliferative activity against p53 defective cis-platinum-resistant human IGROV1/Pt1 cells assessed as growth inhibition after 72 hrs. It is filed as functional, cell-based. The following applies: IGROV-1/Pt1, 72 h. In short, it runs like this:
(§2)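 Log-phase cells seeded in duplicate in 6-well plates; drug added 24 h after seeding. Cells harvested 72 h after drug exposure and counted with a cell counter. IC50 = drug concentration giving 50% reduction in cell number versus untreated control.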

The next test has as its target Histone deacetylase 2 (Homo sapiens, UniProt Q92769). It is filed as cell-based, HeLa.
Test [5] relates to IGROV-1. Put plainly: Antiproliferative activity against human IGROV1 cells assessed as growth inhibition after 72 hrs. It is filed as functional, cell-based. The following applies: IGROV-1, 72 h. The method in brief:
as §2

Chain of Histone deacetylase 2 (Q92769 whole entry): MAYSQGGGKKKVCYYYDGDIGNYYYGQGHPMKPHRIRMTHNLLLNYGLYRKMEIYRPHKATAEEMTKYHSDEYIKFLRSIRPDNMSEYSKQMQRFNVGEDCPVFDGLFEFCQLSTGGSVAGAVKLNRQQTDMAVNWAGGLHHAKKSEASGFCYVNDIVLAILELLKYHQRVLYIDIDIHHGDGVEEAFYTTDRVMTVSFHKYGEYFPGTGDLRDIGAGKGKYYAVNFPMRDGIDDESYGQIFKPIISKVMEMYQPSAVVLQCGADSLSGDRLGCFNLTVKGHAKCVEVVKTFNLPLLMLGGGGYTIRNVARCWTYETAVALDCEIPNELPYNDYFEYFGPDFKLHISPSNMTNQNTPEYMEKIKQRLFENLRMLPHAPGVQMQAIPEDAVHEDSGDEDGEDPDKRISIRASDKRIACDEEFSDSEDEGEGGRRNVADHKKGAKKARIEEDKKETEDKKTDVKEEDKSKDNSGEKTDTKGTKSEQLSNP

One may read the IC50 as the concentration at which inhibition is half-maximal. As to `COc1ccc(-c2ccc(/C=C/C=C/C(=O)NO)cc2)cc1`, the 50% inhibitory concentration (IC50) on Histone deacetylase 7 and on Histone deacetylase 11 was over 100000 nM in each case.

For `COc1ccc(-c2ccc(/C=C/C=C/C(=O)NO)cc2)cc1C12CC3CC(CC(C3)C1)C2`, the Activity with IGROV-1 [1] worked out at 22.18%; in the test with IGROV-1 [2], 70.35%; in test [3], 7.46%. In addition, the IC50 in the test “cells” was 1400 nM; in [4], 2030 nM; against Histone deacetylase 11, 38100 nM; at Histone deacetylase 2 it was over 10000 nM; with IGROV-1 [5] it was 1300 nM.
